Published values pooled from the literature.
Lines come from different studies, so protocols differ.
Target: Tyrosine-protein kinase ITK/TSK (ITK, Homo sapiens, UniProt Q08881)
One construct used (Q08881 1-620): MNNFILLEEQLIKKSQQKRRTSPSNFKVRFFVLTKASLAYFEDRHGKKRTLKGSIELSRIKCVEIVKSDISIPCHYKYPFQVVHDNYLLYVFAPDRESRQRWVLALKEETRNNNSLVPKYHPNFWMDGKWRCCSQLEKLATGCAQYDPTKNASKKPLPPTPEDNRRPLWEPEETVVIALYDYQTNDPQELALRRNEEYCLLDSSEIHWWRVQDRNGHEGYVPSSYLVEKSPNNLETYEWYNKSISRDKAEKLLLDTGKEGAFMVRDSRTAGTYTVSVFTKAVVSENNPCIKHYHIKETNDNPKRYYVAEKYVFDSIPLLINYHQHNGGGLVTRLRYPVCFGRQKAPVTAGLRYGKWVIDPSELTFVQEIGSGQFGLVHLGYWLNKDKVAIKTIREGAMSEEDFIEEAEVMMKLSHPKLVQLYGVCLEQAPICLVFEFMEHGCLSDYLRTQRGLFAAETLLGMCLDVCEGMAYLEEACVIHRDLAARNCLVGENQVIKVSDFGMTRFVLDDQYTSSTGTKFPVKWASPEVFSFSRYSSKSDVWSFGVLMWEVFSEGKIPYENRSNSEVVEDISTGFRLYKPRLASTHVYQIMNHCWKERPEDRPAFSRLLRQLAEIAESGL

CCN(CC)CCNC(=O)c1c(C)[nH]c(/C=C2\C(=O)Nc3ccc(F)cc32)c1C — inhibition (enzyme activity; inhibitor; 0.3 µM): 48%
COc1cc2nccc(Oc3ccc(NC(=O)c4c5n(n(-c6ccc(F)cc6)c4=O)CCCC5)cc3)c2cc1OC — inhibition (enzyme activity; inhibitor; 0.1 µM): 9%
CC(C)(C)c1nc2c(s1)c1nc(N)ncc1c1ccc(NS(=O)(=O)c3c(F)cccc3F)c(F)c12 — remaining activity (enzyme activity; inhibitor; radiometric; 1 µM): 94%
O=C(Nc1cccnn1)N1CCC(=Cc2cccc(Oc3ccc(C(F)(F)F)cn3)c2)CC1 — remaining binding (cell-free assay; competition with immobilised ligand; 1 µM): 100%
c1nc2c(Nc3ccc4c(c3)OCCO4)nc(Nc3ccc4c(c3)OCCO4)nc2[nH]1 — activity vs control (enzyme activity; inhibitor; 10 µM): 5.1%
CCc1ccccc1C(=O)Nc1n[nH]c2c(C)c(F)c(C3C(C#N)=C(C)N(C)C(C)=C3C#N)cc12 — remaining binding (cell-free assay; competition with immobilised ligand; 1 µM): 86%
O=C1NC(=O)c2cc(Nc3ccc(F)cc3)c(Nc3ccc(F)cc3)cc21 — remaining signal (cell-free assay; 0.5 µM): 87.3%
CN(C)C1CCN(CC#Cc2nn(C3CCCC3)c3nc(NCc4ccccc4)ncc23)C1 (stereo not shown) — inhibition (enzyme activity; inhibitor; FRET; 1 µM): 5%
COc1cc(C)c(Sc2cnc(NC(=O)c3ccc(N4CCN(CCCCCCCNC(=O)COc5cccc6c5C(=O)N(C5CCC(=O)NC5=O)C6=O)CC4)cc3)s2)cc1C(=O)N1CCN(C(C)=O)CC1 (stereo not shown) — inhibition (binding; 1 µM): > 90%
Cc1cnc(NC2CCOCC2)nc1-n1cnc(C(=O)NC(CN)c2cc(F)cc(Cl)c2)c1 (stereo not shown) — remaining activity (enzyme activity; inhibitor; radiometric; 1 µM): 92%
CS(=O)(=O)N1CCCC(NC(=O)[C@H](CCC2CCCCC2)NC(=O)c2ccc(CNc3ncnc4c3nnn4-c3ccccc3)cc2)C1 (stereo partly shown) — remaining binding (cell-free assay; competition with immobilised ligand; 0.1 µM): 100%
COc1cc2ncnc(Nc3ccc(Oc4ccccc4)c(C)c3C)c2cc1OC — inhibition (enzyme activity; inhibitor; 1 µM): 7%
O=c1cc(-c2cccc3c2Sc2ccccc2S3)oc(N2CCOCC2)c1 — remaining activity (enzyme activity; inhibitor; 0.5 µM): 96.6%
CO[C@H]1CC[C@H](CNc2ccc(S(=O)(=O)NC(=O)c3ccc(N4CCN(CC5=C(c6ccc(Cl)cc6)CC(C)(C)CC5)CC4)cc3Oc3cnc4[nH]ccc4c3)cc2[N+](=O)[O-])CC1 — remaining binding (cell-free assay; competition with immobilised ligand; 1 µM): 87%
O=C1Nc2ccc(Cl)cc2C1=Cc1cc(Cl)c(O)c(Cl)c1 — remaining signal (cell-free assay; 0.5 µM): 91.8%
C[C@@H]1CN(c2cc(-c3n[nH]c4ccc(OC5(C)CC5)cc34)ncn2)C[C@H](C)O1 — remaining binding (cell-free assay; competition with immobilised ligand; 0.1 µM): 87%
CNC(=O)c1cc(Oc2ccc(NC(=O)Nc3ccc(Cl)c(C(F)(F)F)c3)cc2)ccn1 — inhibition (enzyme activity; inhibitor; 10 µM): 32%
CCC(=O)N[C@H]1CC[C@@H](C(=O)N(C)c2ccc(-c3nc4ccccc4o3)cc2)C1 — remaining binding (cell-free assay; competition with immobilised ligand; 1 µM): 100%
O=C(Nc1cnn(-c2csc(C(=O)NC3COC3)c2)c1)Nc1c(F)cccc1Cl — remaining activity (enzyme activity; inhibitor; 5 µM): 92.8%
